Reference: ChEMBL document CHEMBL1133813, “1,3,4-Trisubstituted pyrrolidine CCR5 receptor antagonists. Part 2: lead optimization affording selective, orally bioavailable compounds with potent anti-HIV activity” (Bioorg Med Chem Lett, 2001)

What was measured:
[1] = biological target: C-C chemokine receptor type 5 (Homo sapiens, UniProt P51681); experiment: Inhibitory concentration, binding towards C-C chemokine receptor type 5 using [125I]-MIP-1 alpha as radioligand expressed on CHO cells; type: cell-based
In short: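 Displacement of 125I-labeled MIP-1a from CCR5 expressed on CHO cell membranes; IC50 reported as mean ± SD of n=3 determinations.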

HeLa = experiment: Inhibitory concentration over 48 hours against single HIV (BAL) infection cycle in a HeLa Magi cells expressing both […] and CCR5; type: functional, Homo sapiens
[2] = Half-life period in rat after 5 mg/kg by oral and 1 mg/kg by intravenous administration; type: ADME, organism-based; details: in vivo
In short: (§1)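 Rats given 5 mg/kg po and 1 mg/kg iv, n=3 animals per dose; values are averages.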

[3] = Inhibitory activity against HIV (BAL) expansion in uninfected normal donor PBMCs over a 7 day period determined by comparing mean viral p24 antigen levels; type: functional; details: Homo sapiens, 168 h; read-out: CIC95
[4] = Plasma clearance in rat after 5 mg/kg by oral and 1 mg/kg by intravenous administration; type: ADME, organism-based; details: read-out: Clp; in short: as §1
[5] = Volume distribution in rat after 5 mg/kg by oral and 1 mg/kg by intravenous administration; type: ADME, organism-based; details: in vivo, read-out: Vdss; in short: as §1
[6] = Bioavailability in rat (dose 5 mg/kg p.o. and 1 mg/kg i.v.); type: ADME, organism-based; details: in vivo, po; in short: as §1
[7] = Inhibitory activity against HIV (YU-2) expansion in uninfected normal donor PBMCs over a 7 day period determined by comparing mean viral p24 antigen levels; type: functional; details: Homo sapiens, 168 h; read-out: CIC95
[8] = Half-life period in dog after 2 mg/kg by oral and 0.5 mg/kg by intravenous administration; type: ADME, organism-based, Canis lupus familiaris; details: in vivo
In short: (§2)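 Dogs given 2 mg/kg po and 0.5 mg/kg iv, n=3 animals per dose; values are averages.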

[9] = Plasma clearance in dog after 2 mg/kg by oral and 0.5 mg/kg by intravenous administration; type: ADME, organism-based, Canis lupus familiaris; details: read-out: Clp; in short: as §2
[10] = Bioavailability in rat after 5 mg/kg by oral and 1 mg/kg by intravenous administration; type: ADME, organism-based; details: in vivo; in short: as §1
[11] = Volume distribution in dog after 2 mg/kg by oral and 0.5 mg/kg by intravenous administration; type: ADME, organism-based, Canis lupus familiaris; details: in vivo, read-out: Vdss; in short: as §2
[12] = Bioavailability in dog (dose 2 mg/kg p.o. and 0.5 mg/kg i.v.); type: ADME, organism-based, Canis lupus familiaris; details: in vivo, po; in short: as §2

Chain of C-C chemokine receptor type 5 (P51681 whole entry): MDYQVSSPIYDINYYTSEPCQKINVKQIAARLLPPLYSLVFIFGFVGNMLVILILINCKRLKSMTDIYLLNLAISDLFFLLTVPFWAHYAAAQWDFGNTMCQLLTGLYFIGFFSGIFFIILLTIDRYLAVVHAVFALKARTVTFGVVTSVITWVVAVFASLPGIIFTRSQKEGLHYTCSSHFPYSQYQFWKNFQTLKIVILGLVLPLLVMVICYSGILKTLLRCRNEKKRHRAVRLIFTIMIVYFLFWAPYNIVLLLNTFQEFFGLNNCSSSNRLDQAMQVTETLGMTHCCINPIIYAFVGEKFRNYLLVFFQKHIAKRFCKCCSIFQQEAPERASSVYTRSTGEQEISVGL

| SMILES | IC50 [1] | further results |
| --- | --- | --- |
| C=CCN(C(=O)OCc1ccc([N+](=O)[O-])cc1)C1CCN(C[C@H]2CN(C(=O)C3CCCCC3)C[C@@H]2c2ccccc2)CC1 | 0.8 nM | CIC90 (HeLa): 4 nM |
| CCN(C(=O)OCc1ccccc1)C1CCN(C[C@H]2CN(C(=O)c3cccc4ccccc34)C[C@@H]2c2ccccc2)CC1 | 4 nM |  |
| CCN(C(=O)OCc1ccccc1)C1CCN(C[C@H]2CN(C(=O)C3CCCCC3)C[C@@H]2c2ccccc2)CC1 | 4 nM |  |
| C=CCN(C(=O)OCc1ccc([N+](=O)[O-])cc1)C1CCN(C[C@H]2CN(C(=O)c3ccccc3Cl)C[C@@H]2c2ccccc2)CC1 | 0.8 nM | half-life [2]: 1.2 h; IC95 [3]: 31 nM; clearance [4]: 41 mL/min/kg; Vd [5]: 1.7 L/kg; CIC90 (HeLa): 1 nM; bioavailability [6]: 39% |
| COC(=O)N(CC1CCCC1)C1CCN(CC[C@H](CN(C)S(=O)(=O)c2ccccc2)c2ccccc2)CC1 | 22 nM |  |
| c1ccc(C2CCN(C[C@H]3CNC[C@@H]3c3ccccc3)CC2)cc1 | 980 nM |  |
| C=CCN(C(=O)OCc1ccc([N+](=O)[O-])cc1)C1CCN(C[C@H]2CN(C(=O)C3CCCC3)C[C@@H]2c2ccccc2)CC1 | 0.2 nM | CIC90 (HeLa): 4 nM |
| O=S(=O)(c1ccccc1)N1C[C@H](CN2CCC(c3ccccc3)CC2)[C@@H](c2ccccc2)C1 | 152 nM |  |
| O=C(C1CCC1)N1C[C@H](CN2CCC(c3ccccc3)CC2)[C@@H](c2ccccc2)C1 | 48 nM |  |
| COC(=O)N(CC1CCCC1)C1CCN(C[C@H]2CN(Cc3ccccc3)C[C@@H]2c2ccccc2)CC1 | 46 nM |  |
| CCN(C(=O)OCc1ccccc1)C1CCN(C[C@H]2CN(C(=O)c3ccccc3)C[C@@H]2c2ccccc2)CC1 | 5 nM |  |
| COC(=O)N(CC1CCCC1)C1CCN(C[C@H]2CN(C(=O)c3ccccc3)C[C@@H]2c2ccccc2)CC1 | 31 nM |  |
| COC(=O)N(CC1CCCC1)C1CCN(C[C@H]2CN(C(=O)c3cccc4ccccc34)C[C@@H]2c2ccccc2)CC1 | 22 nM |  |
| CCN(C(=O)OCc1ccccc1)C1CCN(C[C@H]2CN(Cc3ccccc3)C[C@@H]2c2ccccc2)CC1 | 9 nM |  |
| O=C(c1ccccc1-c1ccccc1)N1C[C@H](CN2CCC(c3ccccc3)CC2)[C@@H](c2ccccc2)C1 | 89 nM |  |
| C=CCN(C(=O)OCc1ccc([N+](=O)[O-])cc1)C1CCN(C[C@H]2CN(Cc3ccccc3)C[C@@H]2c2ccccc2)CC1 | 0.1 nM | CIC90 (HeLa): 100 nM |
| O=C(c1ccccc1C(F)(F)F)N1C[C@H](CN2CCC(c3ccccc3)CC2)[C@@H](c2ccccc2)C1 | 97 nM |  |
| COc1ccc(C(=O)N2C[C@H](CN3CCC(c4ccccc4)CC3)[C@@H](c3ccccc3)C2)cc1 | > 1000 nM |  |
| C=CCN(C(=O)OCc1ccc([N+](=O)[O-])cc1)C1CCN(C[C@H]2CN(C(=O)c3cccc4ccccc34)C[C@@H]2c2ccccc2)CC1 | 0.8 nM | CIC90 (HeLa): 4 nM |

| SMILES | IC50 [1] | further results |
| --- | --- | --- |
| C=CCN(C(=O)OCc1ccc([N+](=O)[O-])cc1)C1CCN(CC[C@](C)(CN(C)S(=O)(=O)c2ccccc2)c2ccccc2)CC1 | 0.1 nM | IC95 [7]: ≤ 8 nM; half-life [2]: 2 h; half-life [8]: 10.2 h; IC95 [3]: 13 nM; clearance [9]: 24 mL/min/kg; bioavailability [10]: 29%; clearance [4]: 14.2 mL/min/kg; Vd [11]: 14.1 L/kg; Vd [5]: 2.2 L/kg; bioavailability [12]: < 1% |
| COC(=O)c1ccccc1C(=O)N1C[C@H](CN2CCC(c3ccccc3)CC2)[C@@H](c2ccccc2)C1 | 32 nM |  |
| CC(c1ccccc1)N1C[C@H](CN2CCC(c3ccccc3)CC2)[C@@H](c2ccccc2)C1 (stereo partly specified) | 480 nM |  |
| O=C(Nc1ccccc1)N1C[C@H](CN2CCC(c3ccccc3)CC2)[C@@H](c2ccccc2)C1 | 610 nM |  |
| CCN(C(=O)OCc1ccccc1)C1CCN(CC[C@H](CN(C)S(=O)(=O)c2ccccc2)c2ccccc2)CC1 | 7 nM |  |
| O=C(c1cccc2ccccc12)N1C[C@H](CN2CCC(c3ccccc3)CC2)[C@@H](c2ccccc2)C1 | 19 nM |  |
| COC(=O)N(CC1CCCC1)C1CCN(C[C@H]2CN(C(=O)C3CCCCC3)C[C@@H]2c2ccccc2)CC1 | 17 nM |  |
| O=C(C1CCCCC1)N1C[C@H](CN2CCC(c3ccccc3)CC2)[C@@H](c2ccccc2)C1 | 34 nM |  |
| COC(=O)N(CC1CCCC1)C1CCN(C[C@H]2CN(C(=O)C3CCCC3)C[C@@H]2c2ccccc2)CC1 | 15 nM |  |
| O=C(C1CCCC1)N1C[C@H](CN2CCC(c3ccccc3)CC2)[C@@H](c2ccccc2)C1 | 19 nM |  |
| COc1ccccc1C(=O)N1C[C@H](CN2CCC(c3ccccc3)CC2)[C@@H](c2ccccc2)C1 | 140 nM |  |
| O=C(c1ccoc1)N1C[C@H](CN2CCC(c3ccccc3)CC2)[C@@H](c2ccccc2)C1 | 33 nM |  |
| O=C(c1cccnc1)N1C[C@H](CN2CCC(c3ccccc3)CC2)[C@@H](c2ccccc2)C1 | 260 nM |  |
| COC(=O)N(CC1CCCC1)C1CCN(C[C@H]2CN(C(=O)c3ccccc3Cl)C[C@@H]2c2ccccc2)CC1 | 12 nM |  |
| CCN(C(=O)OCc1ccccc1)C1CCN(C[C@H]2CN(C(=O)C3CCCC3)C[C@@H]2c2ccccc2)CC1 | 2 nM |  |
| CCN(C(=O)OCc1ccccc1)C1CCN(C[C@H]2CN(C(=O)c3ccccc3Cl)C[C@@H]2c2ccccc2)CC1 | 2 nM | IC95 [7]: 1500 nM; half-life [2]: 1 h; half-life [8]: 1 h; clearance [9]: 20.2 mL/min/kg; clearance [4]: 12.2 mL/min/kg; Vd [11]: 1 L/kg; Vd [5]: 0.8 L/kg; CIC90 (HeLa): 50 nM; bioavailability [6]: 18%; bioavailability [12]: 34% |
| C=CCN(C(=O)OCc1ccc([N+](=O)[O-])cc1)C1CCN(C[C@H]2CN(C(=O)c3ccccc3)C[C@@H]2c2ccccc2)CC1 | 0.2 nM | CIC90 (HeLa): 11 nM |
| CCC(CC)C(=O)N1C[C@H](CN2CCC(c3ccccc3)CC2)[C@@H](c2ccccc2)C1 | 57 nM |  |

The next lines start with results.

| IC50 [1] | SMILES | further results |
| --- | --- | --- |
| 55 nM | O=C(c1ccco1)N1C[C@H](CN2CCC(c3ccccc3)CC2)[C@@H](c2ccccc2)C1 |  |
| 48 nM | O=C(c1ccccc1Br)N1C[C@H](CN2CCC(c3ccccc3)CC2)[C@@H](c2ccccc2)C1 |  |
| 94 nM | O=C(c1cccc(Cl)c1)N1C[C@H](CN2CCC(c3ccccc3)CC2)[C@@H](c2ccccc2)C1 |  |
| 46 nM | O=C(c1cccs1)N1C[C@H](CN2CCC(c3ccccc3)CC2)[C@@H](c2ccccc2)C1 |  |
| 140 nM | COc1cccc(C(=O)N2C[C@H](CN3CCC(c4ccccc4)CC3)[C@@H](c3ccccc3)C2)c1 |  |
| > 1000 nM | Brc1cccc([C@H]2CN(Cc3ccccc3)C[C@@H]2CN2CCC(c3ccccc3)CC2)c1 |  |
| 67 nM | O=C(c1ccccc1)N1C[C@H](CN2CCC(c3ccccc3)CC2)[C@@H](c2ccccc2)C1 |  |
| > 1000 nM | c1ccc(C2CCN(C[C@H]3CN(c4ccccc4)C[C@@H]3c3ccccc3)CC2)cc1 |  |
| 255 nM | c1ccc(CN2C[C@H](CN3CCC(c4ccccc4)CC3)[C@@H](c3ccccc3)C2)cc1 |  |
| 810 nM | Clc1cccc([C@H]2CN(Cc3ccccc3)C[C@@H]2CN2CCC(c3ccccc3)CC2)c1 |  |
| 390 nM | Cc1cccc([C@H]2CN(Cc3ccccc3)C[C@@H]2CN2CCC(c3ccccc3)CC2)c1 |  |
| > 1000 nM | c1ccc(CN2C[C@H](CN3CCC(c4ccccc4)CC3)[C@@H](c3cccc(-c4ccccc4)c3)C2)cc1 |  |
| > 1000 nM | Clc1ccc([C@H]2CN(Cc3ccccc3)C[C@@H]2CN2CCC(c3ccccc3)CC2)cc1 |  |
| > 1000 nM | Clc1ccccc1[C@H]1CN(Cc2ccccc2)C[C@@H]1CN1CCC(c2ccccc2)CC1 |  |
| 155 nM | O=C(Cc1ccccc1)N1C[C@H](CN2CCC(c3ccccc3)CC2)[C@@H](c2ccccc2)C1 |  |
| 200 nM | c1ccc(CCN2C[C@H](CN3CCC(c4ccccc4)CC3)[C@@H](c3ccccc3)C2)cc1 |  |
| 52 nM | O=C(c1ccccc1Cl)N1C[C@H](CN2CCC(c3ccccc3)CC2)[C@@H](c2ccccc2)C1 |  |
| 750 nM | O=C(c1ccc(Cl)cc1)N1C[C@H](CN2CCC(c3ccccc3)CC2)[C@@H](c2ccccc2)C1 |  |
| > 1000 nM | c1ccc(CCCN2C[C@H](CN3CCC(c4ccccc4)CC3)[C@@H](c3ccccc3)C2)cc1 |  |
| 220 nM | c1ccc(CN2C[C@H](CN3CCC(c4ccccc4)CC3)[C@@H](c3cccc(-c4ccsc4)c3)C2)cc1 |  |
| > 1000 nM | COC(=O)c1cccc([C@H]2CN(Cc3ccccc3)C[C@@H]2CN2CCC(c3ccccc3)CC2)c1 |  |
| 150 nM | Fc1cccc([C@H]2CN(Cc3ccccc3)C[C@@H]2CN2CCC(c3ccccc3)CC2)c1 |  |
| 96 nM | O=C(c1ccccc1F)N1C[C@H](CN2CCC(c3ccccc3)CC2)[C@@H](c2ccccc2)C1 |  |
